Assay results: ChEMBL document CHEMBL3351980, “Michael acceptor approach to the design of new salvinorin A-based high affinity ligands for the kappa-opioid receptor” (Eur J Med Chem, 2014)

How the values were obtained:
[1] = molecular target: Mu-type opioid receptor (Homo sapiens, UniProt P35372); assay: Displacement of [3H]DAMGO from mu opioid receptor (unknown origin) expressed in HEK293T cells after 1.5 hrs by radioligand binding assay; format: cell-based, HEK-293T
[2] = molecular target: Delta-type opioid receptor (Homo sapiens, UniProt P41143); assay: Displacement of [3H]DADLE from delta opioid receptor (unknown origin) expressed in HEK293T cells after 1.5 hrs by radioligand binding assay; format: cell-based, HEK-293T
[3] = molecular target: T1, Kappa-type opioid receptor (Homo sapiens, UniProt P41145); assay: Displacement of [3H]U69593 from kappa opioid receptor (unknown origin) expressed in HEK293T cells after 1.5 hrs by radioligand binding assay; format: cell-based, HEK-293T
Procedure, shortened: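 HEK293T cells stably expressing KOR were hypotonically lysed in 50 mM Tris-HCl, 10 mM MgCl2, 0.1 mM EDTA, pH 7.4, and membranes were pelleted. Samples were filtered onto PEI-soaked GF/A filters and scintillation counted. Ki came from a one-site competition fit.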

[4] = molecular target: T1, Kappa-type opioid receptor; assay: Inhibition of human kappa opioid receptor expressed in HEK293T cells assessed as inhibition of cAMP production after 30 mins; format: functional, cell-based, HEK-293T
[5] = organism: Homo sapiens; assay: Selectivity ratio of Ki for mu opioid receptor (unknown origin) to ratio of Ki for kappa opioid receptor (unknown origin)
[6] = organism: Homo sapiens; assay: Selectivity ratio of Ki for delta opioid receptor (unknown origin) to ratio of Ki for kappa opioid receptor (unknown origin)

T1 sequence (P41145 whole entry): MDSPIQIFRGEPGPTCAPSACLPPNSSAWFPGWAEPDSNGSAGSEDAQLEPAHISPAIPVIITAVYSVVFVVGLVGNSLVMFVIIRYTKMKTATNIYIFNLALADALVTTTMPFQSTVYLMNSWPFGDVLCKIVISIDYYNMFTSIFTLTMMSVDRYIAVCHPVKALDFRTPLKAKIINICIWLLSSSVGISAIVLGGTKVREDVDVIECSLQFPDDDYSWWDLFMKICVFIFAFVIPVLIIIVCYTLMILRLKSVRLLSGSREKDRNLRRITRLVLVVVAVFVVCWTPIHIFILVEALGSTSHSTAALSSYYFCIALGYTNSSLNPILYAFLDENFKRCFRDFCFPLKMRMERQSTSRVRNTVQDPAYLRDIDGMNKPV
Chain of Mu-type opioid receptor (P35372 whole entry): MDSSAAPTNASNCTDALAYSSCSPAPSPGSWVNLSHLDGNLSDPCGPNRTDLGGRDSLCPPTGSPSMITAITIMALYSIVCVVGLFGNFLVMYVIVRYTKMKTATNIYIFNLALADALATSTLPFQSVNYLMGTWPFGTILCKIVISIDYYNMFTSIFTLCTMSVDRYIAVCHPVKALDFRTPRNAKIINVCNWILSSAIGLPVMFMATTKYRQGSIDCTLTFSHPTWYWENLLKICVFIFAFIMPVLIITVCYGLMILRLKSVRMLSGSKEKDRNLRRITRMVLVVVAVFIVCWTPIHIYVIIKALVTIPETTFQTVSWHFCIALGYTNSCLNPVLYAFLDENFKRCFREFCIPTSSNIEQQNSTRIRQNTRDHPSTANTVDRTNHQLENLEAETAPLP
Chain of Delta-type opioid receptor (P41143 whole entry): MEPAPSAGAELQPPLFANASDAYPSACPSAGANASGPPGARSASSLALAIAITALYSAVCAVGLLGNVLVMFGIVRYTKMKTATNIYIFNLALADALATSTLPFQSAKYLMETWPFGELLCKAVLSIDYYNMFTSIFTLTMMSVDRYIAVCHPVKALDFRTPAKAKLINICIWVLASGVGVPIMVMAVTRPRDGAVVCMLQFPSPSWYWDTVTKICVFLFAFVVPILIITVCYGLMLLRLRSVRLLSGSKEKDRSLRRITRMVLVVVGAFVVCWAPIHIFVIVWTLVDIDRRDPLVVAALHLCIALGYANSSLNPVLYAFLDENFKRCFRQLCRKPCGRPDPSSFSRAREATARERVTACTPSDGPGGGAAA

Structure (SMILES): COC(=O)[C@@H]1C[C@H](OC(=O)/C=C/c2ccc(OC)cc2)C(=O)[C@H]2[C@@]1(C)CC[C@H]1C(=O)O[C@H](c3ccoc3)C[C@]21C
- Ki [1]: > 10000 nM
- Ki [2]: > 10000 nM
- Ki [3]: 135 nM
- EC50 [4]: 21 nM

Structure (SMILES): COC(=O)[C@@H]1C[C@H](OC(=O)C=C(C)C)C(=O)[C@H]2[C@@]1(C)CC[C@H]1C(=O)O[C@H](c3ccoc3)C[C@]21C
- Ki [1]: 284 nM
- Ki [2]: 2630 nM
- Ki [3]: 385 nM
- EC50 [4]: 698 nM
- Ratio Ki [5]: 0.73
- Ratio Ki [6]: 6.8

Structure (SMILES): COC(=O)[C@@H]1C[C@H](OC(=O)/C=C/c2ccccc2C(F)(F)F)C(=O)[C@H]2[C@@]1(C)CC[C@H]1C(=O)O[C@H](c3ccoc3)C[C@]21C
- Ki [1]: > 10000 nM
- Ki [2]: > 10000 nM
- Ki [3]: 130 nM
- EC50 [4]: 20 nM

Structure (SMILES): C=C(C)C(=O)O[C@H]1C[C@@H](C(=O)OC)[C@]2(C)CC[C@H]3C(=O)O[C@H](c4ccoc4)C[C@]3(C)[C@H]2C1=O
- Ki [1]: > 10000 nM
- Ki [2]: 7820 nM
- Ki [3]: 34 nM
- Ratio Ki [6]: 221

Structure (SMILES): C=CC(C)C(=O)O[C@H]1C[C@@H](C(=O)OC)[C@]2(C)CC[C@H]3C(=O)O[C@H](c4ccoc4)C[C@]3(C)[C@H]2C1=O (some centres undefined)
- Ki [1]: 439 nM
- Ki [2]: 3030 nM
- Ki [3]: 28.8 nM
- EC50 [4]: 37 nM
- Ratio Ki [5]: 15
- Ratio Ki [6]: 105

Structure (SMILES): C=CC(=O)O[C@H]1C[C@@H](C(=O)OC)[C@]2(C)CC[C@H]3C(=O)O[C@H](c4ccoc4)C[C@]3(C)[C@H]2C1=O
- Ki [1]: 979 nM
- Ki [2]: > 10000 nM
- Ki [3]: 18.1 nM
- EC50 [4]: 137 nM
- Ratio Ki [5]: 54

Structure (SMILES): C/C=C(\C)C(=O)O[C@H]1C[C@@H](C(=O)OC)[C@]2(C)CC[C@H]3C(=O)O[C@H](c4ccoc4)C[C@]3(C)[C@H]2C1=O
- Ki [1]: > 10000 nM
- Ki [2]: > 10000 nM
- Ki [3]: 153 nM
- EC50 [4]: 477 nM

Structure (SMILES): COC(=O)[C@@H]1C[C@H](OC(=O)/C=C/c2ccc([N+](=O)[O-])cc2)C(=O)[C@H]2[C@@]1(C)CC[C@H]1C(=O)O[C@H](c3ccoc3)C[C@]21C
- Ki [1]: > 10000 nM
- Ki [2]: > 10000 nM
- Ki [3]: 281 nM
- EC50 [4]: 32 nM

Structure (SMILES): COC(=O)[C@@H]1C[C@H](OC(=O)/C=C/c2ccccc2[N+](=O)[O-])C(=O)[C@H]2[C@@]1(C)CC[C@H]1C(=O)O[C@H](c3ccoc3)C[C@]21C
- Ki [1]: > 10000 nM
- Ki [2]: > 10000 nM
- Ki [3]: 148 nM
- EC50 [4]: 33 nM

Structure (SMILES): COC(=O)[C@@H]1C[C@H](OC(=O)/C=C/c2ccccc2OC)C(=O)[C@H]2[C@@]1(C)CC[C@H]1C(=O)O[C@H](c3ccoc3)C[C@]21C
- Ki [1]: > 10000 nM
- Ki [2]: > 10000 nM
- Ki [3]: 64.9 nM
- EC50 [4]: 10 nM

Structure (SMILES): COC(=O)[C@@H]1C[C@H](OC(=O)/C=C/c2ccc3c(c2)OCO3)C(=O)[C@H]2[C@@]1(C)CC[C@H]1C(=O)O[C@H](c3ccoc3)C[C@]21C
- Ki [1]: 2820 nM
- Ki [2]: > 10000 nM
- Ki [3]: 323 nM
- EC50 [4]: 50 nM
- Ratio Ki [5]: 8.7

Structure (SMILES): COC(=O)[C@@H]1C[C@H](OC(=O)/C=C/c2cc(OC)ccc2OC)C(=O)[C@H]2[C@@]1(C)CC[C@H]1C(=O)O[C@H](c3ccoc3)C[C@]21C
- Ki [1]: > 10000 nM
- Ki [2]: > 10000 nM
- Ki [3]: 581 nM
- EC50 [4]: 38 nM

Structure (SMILES): C=CCC(=O)O[C@H]1C[C@@H](C(=O)OC)[C@]2(C)CC[C@H]3C(=O)O[C@H](c4ccoc4)C[C@]3(C)[C@H]2C1=O
- Ki [2]: 3260 nM

Structure (SMILES): C=C(C)CC(=O)O[C@H]1C[C@@H](C(=O)OC)[C@]2(C)CC[C@H]3C(=O)O[C@H](c4ccoc4)C[C@]3(C)[C@H]2C1=O
- Ki [1]: 362 nM
- Ki [2]: > 10000 nM
- Ki [3]: 6 nM
- EC50 [4]: 25 nM
- Ratio Ki [5]: 60

Structure (SMILES): COC(=O)[C@@H]1C[C@H](OC(=O)/C=C/c2ccccc2)C(=O)[C@H]2[C@@]1(C)CC[C@H]1C(=O)O[C@H](c3ccoc3)C[C@]21C
- Ki [1]: 52 nM
- Ki [2]: 700 nM
- Ki [3]: 9.6 nM
- EC50 [4]: 7 nM
- Ratio Ki [5]: 5.4
- Ratio Ki [6]: 73

Structure (SMILES): COC(=O)[C@@H]1C[C@H](OC(=O)/C=C/c2ccsc2)C(=O)[C@H]2[C@@]1(C)CC[C@H]1C(=O)O[C@H](c3ccoc3)C[C@]21C
- Ki [1]: 18 nM
- Ki [2]: 228 nM
- Ki [3]: 304 nM
- EC50 [4]: 582 nM
- Ratio Ki [5]: 0.06
- Ratio Ki [6]: 0.75

Structure (SMILES): COC(=O)[C@@H]1C[C@H](OC(=O)/C=C/c2ccc(OC)cc2OC)C(=O)[C@H]2[C@@]1(C)CC[C@H]1C(=O)O[C@H](c3ccoc3)C[C@]21C
- Ki [1]: > 10000 nM
- Ki [2]: > 10000 nM
- Ki [3]: 162 nM
- EC50 [4]: 27 nM

Structure (SMILES): COC(=O)[C@@H]1C[C@H](OC(=O)/C=C/c2cccnc2)C(=O)[C@H]2[C@@]1(C)CC[C@H]1C(=O)O[C@H](c3ccoc3)C[C@]21C
- Ki [1]: 334 nM
- Ki [2]: 4890 nM
- Ki [3]: > 10000 nM
- EC50 [4]: 1760 nM

Structure (SMILES): COC(=O)[C@@H]1C[C@H](OC(=O)/C=C/c2ccc(C(F)(F)F)cc2)C(=O)[C@H]2[C@@]1(C)CC[C@H]1C(=O)O[C@H](c3ccoc3)C[C@]21C
- Ki [1]: > 10000 nM
- Ki [2]: > 10000 nM
- Ki [3]: > 10000 nM
- EC50 [4]: 642 nM
- Ratio Ki [5]: 1
- Ratio Ki [6]: 1

Structure (SMILES): COC(=O)[C@@H]1C[C@H](OC(=O)/C=C/c2cc(C(F)(F)F)ccc2C(F)(F)F)C(=O)[C@H]2[C@@]1(C)CC[C@H]1C(=O)O[C@H](c3ccoc3)C[C@]21C
- Ki [1]: > 10000 nM
- Ki [2]: 5870 nM
- Ki [3]: > 10000 nM
- EC50 [4]: 1210 nM

Structure (SMILES): COC(=O)[C@@H]1C[C@H](OC(=O)/C=C/c2cc(OC)c(OC)c(OC)c2)C(=O)[C@H]2[C@@]1(C)CC[C@H]1C(=O)O[C@H](c3ccoc3)C[C@]21C
- Ki [1]: > 10000 nM
- Ki [2]: > 10000 nM
- Ki [3]: > 10000 nM
- EC50 [4]: 1800 nM

Structure (SMILES): C/C=C/C(=O)O[C@H]1C[C@@H](C(=O)OC)[C@]2(C)CC[C@H]3C(=O)O[C@H](c4ccoc4)C[C@]3(C)[C@H]2C1=O
- Ki [1]: 540 nM
- Ki [2]: > 10000 nM
- Ki [3]: 25.3 nM
- EC50 [4]: 11 nM
- Ratio Ki [5]: 21
